High-throughput results as filed in PubChem.
Pf gametocyte – P. falciparum stage V gametocyte viability inhibition; P. falciparum stage V gametocytes, ATP luminescence, 24 h; inhibition, % at 10.9 µM; 150,000 compounds, 0.065% hits;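 active = inhibition above the mean plus 3 SD of compounds within the control limits, set per campaign, cut at about 38% in these data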;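 note: 0% = DMSO wells and 100% = medium only without gametocytes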
Efa HMGR inh – inhibitors of class II HMG-CoA reductase from Enterococcus faecalis | 190,000 compounds, 0.41% hits | inhibition, % at 10 µM | purified E. faecalis HMGR, NADPH absorbance 340 nm kinetic;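 active = inhibition above a set limit, the median over all tested compounds plus 3 SD, cut at about 9.5% in these data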;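 note: enzyme runs in reverse so mevalonate oxidation gives rising NADPH absorbance; 0% = complete reaction with DMSO and 100% = background rate lacking mevalonate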
Redox H2O2 prof – compounds producing H2O2 with reducing agent – biochemical, NIH compound library profiling, artefact control for MLSCN library redox annotation, primary screen. DTT-dependent redox cycling H2O2, phenol red/HRP absorbance; 100% = 100 µM peroxide control, 0% = buffer. activation, % at 10 µM. 200,000 compounds, 0.03% hits. AID 878;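 active = activation of at least 50% relative to the plate's high and low controls in the primary single-dose screen; inactive = activation below 50%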;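 note: compound incubated with DTT at 0.8 mM final as the reducing agent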
PKD1 inh – blocks activity of human protein kinase D1. AID 797. 200,000 compounds, 0.056% hits. Q15139. inhibition, % (test concentration not listed). PKD1 kinase fluorescence polarization assay; in the data active = inhibition above about 50%
Rad51 HR inh – blocks human Rad51 in homologous recombination. Q06609. hRad51 DNA strand exchange, fluorescence dequenching. inhibition, % at 10 µM. 200,000 compounds, 0.085% hits;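 active = inhibition above 40% at the single screening dose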;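 note: 0% = DMSO control wells and 100% = blanks with heterologous ssDNA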
Target sequence (Q06609 whole entry, looked up): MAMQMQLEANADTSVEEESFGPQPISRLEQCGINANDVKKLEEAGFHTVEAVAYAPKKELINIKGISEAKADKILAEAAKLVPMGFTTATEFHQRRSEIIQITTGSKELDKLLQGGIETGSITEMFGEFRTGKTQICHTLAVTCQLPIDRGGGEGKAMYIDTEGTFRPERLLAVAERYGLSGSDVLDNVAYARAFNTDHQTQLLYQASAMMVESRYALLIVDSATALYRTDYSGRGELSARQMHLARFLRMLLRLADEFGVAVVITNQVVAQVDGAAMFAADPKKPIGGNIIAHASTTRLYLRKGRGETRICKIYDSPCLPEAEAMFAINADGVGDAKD
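material = hRad51 filaments on single-stranded DNA | timing = filaments 15 min 37 °C, then compound 30 min | signal = FRET fluorescence dequenching, excitation 485 nm, emission 520 nm | benchmarks = control wells and blank wells on each plate | evaluation = percent inhibition relative to plate controls and blanks | compound = 10 µM final, single point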
Calpain2 inh – calpain II (pig) inhibition; purified calpain II, fluorogenic peptide substrate, 30 min; inhibition, % at 16 µM; 220,000 compounds, 0.37% hits;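 active = inhibition above about 50%, limit read from the data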
* = called active by the depositor. Compounds with a hit are over-represented: about 0.81% of the library has one in this group of screens.

For CC(C)(C)OC(=O)N[C@@H](Cc1ccccc1)[C@H](O)c1ccco1 the results were Pf gametocyte -15.5, Rad51 HR inh 2.6 and Calpain2 inh 6.5.
For O=C(O)c1cccc(-n2cccc2/C=C/[N+](=O)[O-])c1 the results were Pf gametocyte 2.0 and Calpain2 inh -10.1.
`O=C(Nc1ccc(Cl)c(Cl)c1)OCCNC(=O)c1cccc(Cl)c1` gave Pf gametocyte -46.0, Efa HMGR inh -3.3, Redox H2O2 prof -2.5, PKD1 inh 1.5, Rad51 HR inh 0.2 and Calpain2 inh 65.1*.
`CCC1(C)Nc2ccccc2C(=O)N1O` (stereo unspecified) gave Efa HMGR inh -2.4, Redox H2O2 prof 1.1, PKD1 inh -2.1, Rad51 HR inh 40.7* and Calpain2 inh -5.9.
Cc1[nH]nc2c1C1(CCC3(CC1)OCCO3)C(C#N)=C(N)O2 was read as Pf gametocyte 13.5, Efa HMGR inh 10.3*, Redox H2O2 prof -4.5, PKD1 inh 17.2, Rad51 HR inh -6.4 and Calpain2 inh -26.1.
`O=C(CSc1nnc(NC(=O)c2ccc3c(c2)OCO3)s1)NCc1ccco1` gave Efa HMGR inh -2.8, Redox H2O2 prof 4.1, PKD1 inh 3.2, Rad51 HR inh -1.9 and Calpain2 inh -79.1.
`CCCC(=O)Oc1ccc(C2NC(=O)c3ccccc3O2)cc1OC` (stereo unspecified) gave Pf gametocyte -10.7.
Cc1cc(O)cc(=O)n1Cc1ccccc1 was read as Pf gametocyte -24.3.
Screening O=C1CC(=O)N(Cc2ccco2)C(=S)N1 returned Efa HMGR inh 21.2*, Redox H2O2 prof 0.1, PKD1 inh -0.1, Rad51 HR inh -2.5 and Calpain2 inh -113.7.
Screening CCCNCc1cc(OC)c(OCc2ccccc2)cc1Br returned Pf gametocyte 0.0, Efa HMGR inh 19.1*, Redox H2O2 prof 0.8, PKD1 inh -7.5 and Calpain2 inh 19.9.
S=c1[nH]nc(-c2ccco2)n1-c1ccc(Br)cc1 was read as Pf gametocyte -25.6.
For CC(C)c1nc(CN(C)C(=O)N[C@H](C(=O)N[C@@H](Cc2ccccc2)C[C@H](O)[C@H](Cc2ccccc2)NC(=O)OCc2cncs2)C(C)C)cs1 the results were Efa HMGR inh 5.8, Rad51 HR inh 10.1 and Calpain2 inh 14.7.
For O=C(COc1ccccc1)NN1C(=O)CSC1=S the results were Pf gametocyte -6.6, Efa HMGR inh -3.9, Redox H2O2 prof -1.9, PKD1 inh -8.2, Rad51 HR inh 5.3 and Calpain2 inh 17.0.
Screening Cc1ccc(Cl)cc1N(Cc1ccc(C(=O)NCc2cccnc2)cc1)S(=O)(=O)c1ccccc1 returned Pf gametocyte -13.4, Efa HMGR inh -3.1, Redox H2O2 prof 1.7, PKD1 inh -5.3 and Calpain2 inh 52.4*.
`CC(=O)NN1C(=O)c2ccccc2NC1c1ccoc1` (stereo unspecified) gave Pf gametocyte -7.3, Efa HMGR inh -2.0, Redox H2O2 prof -0.3, PKD1 inh -0.7, Rad51 HR inh 4.2 and Calpain2 inh inactive.
`C=CCCN(Cc1ccccc1)S(=O)(=O)c1cc(Br)ccc1Br` gave Pf gametocyte 20.3.
O=C(O)c1ccccc1C(=O)OCc1c(-c2ccccc2)ncc2ccccc12 was read as Pf gametocyte 12.6.
For C=C[C@H]1[C@H](OC2OC(CO)C(O)C(O)C2O)OC=C(C(=O)OC)[C@H]1C[C@H]1CC(=O)C[C@H](CC(=O)CCc2ccc(O)cc2)O1 (stereo partly specified) the results were Rad51 HR inh -6.4.
`CCOC(=O)C1CCCN(C/C=C/c2ccccc2)C1` (stereo unspecified) gave Pf gametocyte -5.5.
CN(C[C@@H](Cc1cccc2ccccc12)N(C[C@H](Cc1ccccc1)N(CCc1ccccc1)N=O)N=O)N=O was read as Efa HMGR inh 12.4*, Redox H2O2 prof 1.8, PKD1 inh -7.2, Rad51 HR inh -9.6 and Calpain2 inh -26.0.
For O=C(NCCN1CCOCC1)c1ccc2c(c1)N(Cc1ccccc1)C(=O)CS2 the results were Pf gametocyte 1.4, Efa HMGR inh -1.0, Redox H2O2 prof 0.7, PKD1 inh -4.4, Rad51 HR inh -3.5 and Calpain2 inh -0.1.
For O=C(CC(=O)N/N=C/c1ccc(C(=O)O)cc1)NCCc1ccccc1 the results were Pf gametocyte 4.9.
For O=C(NCc1ccncc1)c1ccc(Oc2ccccc2)cc1 the results were Pf gametocyte -0.7, Efa HMGR inh 0.1, Redox H2O2 prof -0.1, PKD1 inh -10.0, Rad51 HR inh 5.6 and Calpain2 inh -12.3.
For N#Cc1c(Cl)cccc1Oc1ccc(S(=O)(=O)Nc2ccccc2)cc1 the results were Pf gametocyte -4.1, Rad51 HR inh -6.3 and Calpain2 inh 51.0*.
`CCOC(=O)C1CCN(CC(=O)Nc2c(C(=O)OC)n(C)c3cccc(C)c23)CC1` gave Pf gametocyte 25.2, Efa HMGR inh -1.8, Redox H2O2 prof 1.8, PKD1 inh 7.7, Rad51 HR inh 69.1* and Calpain2 inh -49.7.
For COc1ccc(N2CCN(C(CNC(=O)C(C)(C)C)c3ccco3)CC2)cc1 (stereo unspecified) the results were Pf gametocyte -17.3, Efa HMGR inh 10.9*, Redox H2O2 prof -0.3, PKD1 inh 2.8, Rad51 HR inh 18.1 and Calpain2 inh -22.9.
`Cc1ccc2c(c1)CCCN2C(=O)c1ccc2c(c1)OCO2` gave Efa HMGR inh -6.4, Redox H2O2 prof 1.4, PKD1 inh -1.3, Rad51 HR inh -7.0 and Calpain2 inh 50.2*.
O=C(NN1C(=O)c2ccccc2NC1c1ccoc1)c1ccccc1 (stereo unspecified) was read as Pf gametocyte 4.5, Efa HMGR inh -0.7, Redox H2O2 prof -0.2, PKD1 inh -10.3, Rad51 HR inh 47.8* and Calpain2 inh -151.5.
O=C(CCCN1C(=O)/C(=C/c2ccccc2Cl)SC1=S)NNC(=O)c1ccc(Cl)cc1Cl was read as Pf gametocyte 7.9, Rad51 HR inh 7.8 and Calpain2 inh 51.9*.
Cc1ccc(S(=O)(=O)NNC(=O)CCCCC(=O)NNS(=O)(=O)c2ccc(C)cc2)cc1 was read as Pf gametocyte -0.4, Efa HMGR inh 13.3*, Redox H2O2 prof -0.1, PKD1 inh -5.2, Rad51 HR inh 4.1 and Calpain2 inh 19.9.
For N#CC1=C(N)NC(SCc2ccc(F)cc2)=C(C#N)C12CCCCC2 the results were Pf gametocyte -7.9, Efa HMGR inh -4.8, Redox H2O2 prof 2.9, PKD1 inh 4.3, Rad51 HR inh -5.3 and Calpain2 inh 65.9*.
